The source of these data is ChEMBL document CHEMBL5038593, “Rational Design and Synthesis of Novel Dual PROTACs for Simultaneous Degradation of EGFR and PARP” (J Med Chem, 2021).

Test [1] has as its system NCI-H1299. Put plainly: cells. The class given is functional, cell-based. To be noted: Homo sapiens, NCI-H1299, 72 h.
Test [2] deals with T1, Protein cereblon/Epidermal growth factor receptor (Homo sapiens) (UniProt P00533+Q96SW2). Put plainly: Protac activity at CRBN/EGFR in human SW1990 cells assessed as induction of EGFR degradation at 1 to 50 uM incubated for 24 hrs by Western blot analysis. The class given is cell-based. To be noted: dose 1-50 µM. The procedure, abridged:
(§1)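 SW1990 cells grown in high-glucose DMEM (25 mM glucose) with 10% FBS, 5% CO₂, 37 °C. Seeded and left 24 h, then exposed to DMSO or compound. Cells washed in PBS, lysed in RIPA, and cleared at 13 000 rpm for 15 min. Protein measured by BCA. 20−40 μg run on 10% SDS-PAGE, moved to PVDF, blocked 1 h in 5% milk or BSA, primary antibodies 1:1000 overnight at 4 °C, ECL detection.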
Background: A western blot detects proteins with antibodies after separation by electrophoresis.

Test [3] concerns the target T2, von Hippel-Lindau disease tumor suppressor/Epidermal growth factor receptor (Homo sapiens) (UniProt P00533+P40337). Put plainly: Protac activity at VHL/EGFR in human NCI-H1299 cells assessed as induction of EGFR degradation by measuring reduction in p-EGFR level at 15 uM incubated for 36 hrs by Western blot analysis. The class given is cell-based. The procedure, abridged: (§2)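 NCI-H1299 cells grown in high-glucose DMEM with 10% FBS at 37 °C, 5% CO₂. Compound given after 24 h seeding. Lysis in RIPA, BCA protein assay, 20−40 μg on 10% SDS-PAGE, PVDF transfer, primary antibodies 1:1000 overnight at 4 °C, ECL. EGFR, p-EGFR and PARP probed.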

Test [4] has as its target T3, von Hippel-Lindau disease tumor suppressor/Poly [ADP-ribose] polymerase 1 (Homo sapiens) (UniProt P09874+P40337). In words: Protac activity at VHL/PARP-1 in human A-431 cells assessed as induction of PARP-1 degradation at 0.8 to 20 uM incubated for 36 hrs by Western blot analysis. Type of test: cell-based. To be noted: dose 0.8-20 µM.
In test [5] the target is T2, von Hippel-Lindau disease tumor suppressor/Epidermal growth factor receptor (Homo sapiens). Put plainly: Protac activity at VHL/EGFR in human A-431 cells assessed as induction of EGFR degradation at 0.8 to 20 uM incubated for 36 hrs by Western blot analysis. The class given is cell-based. To be noted: dose 0.8-20 µM.
Test [6] shares this target. Put plainly: Protac activity at VHL/EGFR in human NCI-H1299 cells assessed as induction of EGFR degradation at 4 uM incubated for 6 hrs by Western blot analysis. Type of test: cell-based. The procedure, abridged:
as §2

The target in test [7] is T3, von Hippel-Lindau disease tumor suppressor/Poly [ADP-ribose] polymerase 1 (Homo sapiens). In words: Protac activity at VHL/PARP-1 in human NCI-H1299 cells assessed as induction of PARP degradation at 4 uM incubated for 6 hrs by Western blot analysis. Type of test: cell-based. The procedure, abridged:
as §2

The target of test [8] is T2, von Hippel-Lindau disease tumor suppressor/Epidermal growth factor receptor (Homo sapiens). Put plainly: Protac activity at VHL/EGFR in human NCI-H1299 cells assessed as decrease in EGFR degradation at up to 15 uM pretreated with proteasome inhibitor MG132 for 4 hr followed by incubation with compound for 6 hrs by Western blot analysis. Type of test: cell-based. To be noted: dose microM <=15, time 6.0 hrs. The procedure, abridged:
as §2

The target of test [9] is T3, von Hippel-Lindau disease tumor suppressor/Poly [ADP-ribose] polymerase 1 (Homo sapiens). In words: Protac activity at VHL/PARP-1 in human NCI-H1299 cells assessed as decrease of PARP-1 degradation at up to 15 uM pretreated with proteasome inhibitor MG132 for 4 hr followed by incubation with compound for 6 hrs by Western blot analysis. Type of test: cell-based. As to conditions: dose microM <=15, time 6.0 hrs. Summed up: as §2

Test [10] has as its target Epidermal growth factor receptor (Homo sapiens, UniProt P00533). In words: biochemical. The class given is cell-based.
The target of test [11] is Poly [ADP-ribose] polymerase 1 (Homo sapiens, UniProt P09874). Put plainly: Binding affinity to human GST-tagged PARP-1 ART domain (788 to 1014 residues) expressed in Escherichia coli BL21 (DE3) assessed as dissociation constant incubated for 30 mins by microscale thermophoresis analysis.
Chain of Poly [ADP-ribose] polymerase 1 (P09874 whole entry, the tested form may be a part): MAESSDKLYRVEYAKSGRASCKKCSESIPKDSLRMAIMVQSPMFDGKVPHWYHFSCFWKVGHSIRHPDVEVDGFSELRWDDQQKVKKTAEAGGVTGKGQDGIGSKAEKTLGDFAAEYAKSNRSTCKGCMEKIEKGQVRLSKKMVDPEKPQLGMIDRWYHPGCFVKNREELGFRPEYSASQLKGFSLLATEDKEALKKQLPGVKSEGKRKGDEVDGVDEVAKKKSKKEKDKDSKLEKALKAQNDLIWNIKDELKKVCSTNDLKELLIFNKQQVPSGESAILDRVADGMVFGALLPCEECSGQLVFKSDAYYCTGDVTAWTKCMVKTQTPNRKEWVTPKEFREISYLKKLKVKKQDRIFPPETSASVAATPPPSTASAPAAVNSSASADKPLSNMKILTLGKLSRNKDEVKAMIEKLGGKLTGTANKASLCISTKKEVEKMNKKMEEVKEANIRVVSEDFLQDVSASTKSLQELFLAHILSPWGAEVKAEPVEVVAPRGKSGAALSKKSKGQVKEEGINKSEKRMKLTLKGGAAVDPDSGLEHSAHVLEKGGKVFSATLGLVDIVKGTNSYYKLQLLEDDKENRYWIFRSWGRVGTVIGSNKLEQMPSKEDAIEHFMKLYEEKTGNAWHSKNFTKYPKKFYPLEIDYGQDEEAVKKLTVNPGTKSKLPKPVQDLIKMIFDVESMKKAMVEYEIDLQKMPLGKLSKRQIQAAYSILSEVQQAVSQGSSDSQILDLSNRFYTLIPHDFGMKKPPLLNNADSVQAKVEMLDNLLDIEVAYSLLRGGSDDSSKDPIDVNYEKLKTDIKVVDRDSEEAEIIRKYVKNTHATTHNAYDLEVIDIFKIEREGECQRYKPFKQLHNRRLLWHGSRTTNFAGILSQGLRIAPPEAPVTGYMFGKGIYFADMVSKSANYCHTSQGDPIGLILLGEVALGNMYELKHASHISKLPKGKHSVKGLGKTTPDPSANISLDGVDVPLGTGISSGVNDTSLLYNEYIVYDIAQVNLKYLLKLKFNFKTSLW
Test [12] has as its target T3, von Hippel-Lindau disease tumor suppressor/Poly [ADP-ribose] polymerase 1 (Homo sapiens). In words: Protac activity at VHL/PARP-1 in human NCI-H1299 cells assessed as induction of PARP degradation at 0.47 uM incubated for 36 hrs by Western blot analysis relative to control.
Test [13] deals with T4, Protein cereblon/Poly [ADP-ribose] polymerase 1 (Homo sapiens) (UniProt P09874+Q96SW2). Put plainly: Protac activity at CRBN/PARP-1 in human SW1990 cells assessed as induction of PARP-1 degradation at 1 to 50 uM incubated for 24 hrs by Western blot analysis. Type of test: cell-based. To be noted: dose 1-50 µM. Summed up:
as §1

Test [14] concerns the target T1, Protein cereblon/Epidermal growth factor receptor (Homo sapiens). Put plainly: Protac activity at CRBN/EGFR in human SW1990 cells assessed as induction of EGFR degradation at 5 uM measured after 6 to 48 hrs by Western blot analysis. Type of test: cell-based. To be noted: time 6-48 hrs, TDE = time-dependent effect. Summed up: as §1
The target in test [15] is T4, Protein cereblon/Poly [ADP-ribose] polymerase 1 (Homo sapiens). In words: Protac activity at CRBN/PARP-1 in human SW1990 cells assessed as induction of PARP-1 degradation at 5 uM measured after 6 to 48 hrs by Western blot analysis. Type of test: cell-based. To be noted: time 6-48 hrs, TDE = time-dependent effect. Summed up: as §1
Test [16] deals with T1, Protein cereblon/Epidermal growth factor receptor (Homo sapiens). In words: Protac activity at CRBN/EGFR in human SW1990 cells assessed as decrease in EGFR expression level at 1 to 50 uM pretreated with proteasome inhibitor MG132 for 4 hr followed by incubation with compound for 24 hrs by Western blot analysis. Type of test: cell-based. As to conditions: dose 1-50 µM. The procedure, abridged:
as §1

The target in test [17] is T4, Protein cereblon/Poly [ADP-ribose] polymerase 1 (Homo sapiens). Put plainly: Protac activity at CRBN/PARP-1 in human SW1990 cells assessed as decrease of PARP-1 expression level at 1 to 50 uM pretreated with proteasome inhibitor MG132 for 4 hr followed by incubation with compound for 24 hrs by Western blot analysis. Type of test: cell-based. To be noted: dose 1-50 µM. Summed up: as §1

Activity calls are given as the source filed them. No cut-off for these calls is given here.

T3 sequence (P09874 whole entry, looked up): as the sequence (P09874 whole entry, the tested form may be a part) above
T3 sequence (P40337 whole entry, looked up): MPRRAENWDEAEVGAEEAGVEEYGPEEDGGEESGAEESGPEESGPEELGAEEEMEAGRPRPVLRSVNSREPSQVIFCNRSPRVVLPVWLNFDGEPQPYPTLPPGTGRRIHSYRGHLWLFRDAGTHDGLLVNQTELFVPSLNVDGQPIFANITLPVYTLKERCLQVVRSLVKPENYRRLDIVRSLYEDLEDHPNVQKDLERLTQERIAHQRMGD
T4 sequence (P09874 2-1014 limits assumed): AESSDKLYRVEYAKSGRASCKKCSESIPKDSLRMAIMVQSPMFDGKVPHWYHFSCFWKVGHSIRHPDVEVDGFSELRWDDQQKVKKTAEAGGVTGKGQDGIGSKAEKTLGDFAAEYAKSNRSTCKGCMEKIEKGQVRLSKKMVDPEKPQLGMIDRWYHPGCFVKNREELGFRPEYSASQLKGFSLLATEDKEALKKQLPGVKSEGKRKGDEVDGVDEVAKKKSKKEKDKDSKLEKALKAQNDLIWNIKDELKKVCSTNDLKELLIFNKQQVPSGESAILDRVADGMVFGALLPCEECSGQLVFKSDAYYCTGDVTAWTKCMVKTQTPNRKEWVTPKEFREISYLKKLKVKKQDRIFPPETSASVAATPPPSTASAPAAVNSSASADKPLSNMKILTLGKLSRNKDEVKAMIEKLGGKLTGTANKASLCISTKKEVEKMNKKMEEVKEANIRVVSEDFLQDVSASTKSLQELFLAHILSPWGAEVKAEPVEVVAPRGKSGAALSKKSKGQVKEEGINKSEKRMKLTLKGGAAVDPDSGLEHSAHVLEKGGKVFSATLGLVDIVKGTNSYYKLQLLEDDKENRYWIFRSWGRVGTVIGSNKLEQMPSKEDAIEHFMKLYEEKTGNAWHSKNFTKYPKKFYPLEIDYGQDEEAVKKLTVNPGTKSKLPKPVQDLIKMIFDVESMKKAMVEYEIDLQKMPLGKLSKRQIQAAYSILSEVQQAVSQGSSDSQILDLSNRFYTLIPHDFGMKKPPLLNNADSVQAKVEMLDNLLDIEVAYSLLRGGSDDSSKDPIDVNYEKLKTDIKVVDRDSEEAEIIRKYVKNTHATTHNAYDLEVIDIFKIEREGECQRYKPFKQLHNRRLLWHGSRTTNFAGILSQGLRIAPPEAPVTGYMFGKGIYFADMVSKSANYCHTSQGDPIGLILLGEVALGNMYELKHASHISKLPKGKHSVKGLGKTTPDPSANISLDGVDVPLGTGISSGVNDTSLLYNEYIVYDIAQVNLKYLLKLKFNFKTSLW
T4 sequence (Q96SW2 whole entry partner): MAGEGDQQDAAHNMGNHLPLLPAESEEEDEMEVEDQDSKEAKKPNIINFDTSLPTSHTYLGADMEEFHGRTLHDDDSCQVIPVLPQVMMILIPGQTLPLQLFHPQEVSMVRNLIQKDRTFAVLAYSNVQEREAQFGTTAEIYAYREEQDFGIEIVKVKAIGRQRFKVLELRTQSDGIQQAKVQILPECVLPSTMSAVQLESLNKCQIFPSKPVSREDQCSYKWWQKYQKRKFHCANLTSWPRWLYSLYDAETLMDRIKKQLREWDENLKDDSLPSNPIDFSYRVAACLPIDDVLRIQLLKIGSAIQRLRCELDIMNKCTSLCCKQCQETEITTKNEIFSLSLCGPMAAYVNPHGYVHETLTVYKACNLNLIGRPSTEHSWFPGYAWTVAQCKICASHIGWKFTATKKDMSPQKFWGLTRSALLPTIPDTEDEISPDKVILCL
T2 sequence (P00533 25-1210 limits assumed): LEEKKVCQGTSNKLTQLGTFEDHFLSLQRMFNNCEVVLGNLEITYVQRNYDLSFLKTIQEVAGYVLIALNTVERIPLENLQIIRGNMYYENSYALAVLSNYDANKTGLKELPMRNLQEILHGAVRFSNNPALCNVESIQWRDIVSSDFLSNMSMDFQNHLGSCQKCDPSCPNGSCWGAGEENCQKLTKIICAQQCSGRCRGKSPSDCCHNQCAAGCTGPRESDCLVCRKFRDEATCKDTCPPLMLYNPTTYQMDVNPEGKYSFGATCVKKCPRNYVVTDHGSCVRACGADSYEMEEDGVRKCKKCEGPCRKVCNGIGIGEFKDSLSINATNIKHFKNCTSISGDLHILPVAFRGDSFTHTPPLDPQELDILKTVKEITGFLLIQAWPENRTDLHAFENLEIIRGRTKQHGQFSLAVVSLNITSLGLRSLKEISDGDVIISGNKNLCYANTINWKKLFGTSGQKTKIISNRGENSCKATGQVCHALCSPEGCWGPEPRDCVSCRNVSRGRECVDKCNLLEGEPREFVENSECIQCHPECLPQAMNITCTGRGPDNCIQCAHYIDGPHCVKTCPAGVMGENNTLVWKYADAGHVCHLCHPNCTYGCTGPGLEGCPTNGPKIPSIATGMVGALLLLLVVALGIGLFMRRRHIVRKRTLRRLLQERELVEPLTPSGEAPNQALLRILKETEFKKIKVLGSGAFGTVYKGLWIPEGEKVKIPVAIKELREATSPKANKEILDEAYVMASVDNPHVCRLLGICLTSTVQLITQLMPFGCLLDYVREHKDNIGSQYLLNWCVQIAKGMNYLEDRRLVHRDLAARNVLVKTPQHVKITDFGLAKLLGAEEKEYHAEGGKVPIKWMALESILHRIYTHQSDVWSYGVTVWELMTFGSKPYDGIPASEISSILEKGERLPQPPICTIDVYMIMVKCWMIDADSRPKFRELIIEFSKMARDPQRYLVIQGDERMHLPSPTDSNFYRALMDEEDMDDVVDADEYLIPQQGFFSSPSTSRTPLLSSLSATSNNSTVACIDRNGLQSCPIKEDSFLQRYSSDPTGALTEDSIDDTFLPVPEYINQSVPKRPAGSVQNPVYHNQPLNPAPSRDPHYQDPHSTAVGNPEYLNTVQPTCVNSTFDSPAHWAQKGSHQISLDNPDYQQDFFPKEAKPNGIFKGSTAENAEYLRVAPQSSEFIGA
T2 sequence (P40337 whole entry partner): as the sequence (P40337 whole entry, looked up) above

Broadly, the IC50 is the concentration needed to halve the response being measured. Compound `O=C(c1cc(Cc2n[nH]c(=O)c3ccccc23)ccc1F)N1CCN(C(=O)C2CC2)CC1` [OLAPARIB] returned an IC50 in [1] of 35.9 µM. This lies in the double-digit micromolar range.
`COc1cc2ncnc(Nc3ccc(F)c(Cl)c3)c2cc1OCCCC(=O)NCc1cn(CCOCCNc2cccc3c2C(=O)N(C2CCC(=O)NC2=O)C3=O)nn1` (centres undefined): the result in test [2] was Active.
One may read the Kd as the constant that tells how readily two partners part at equilibrium. As for `COc1cc2ncnc(Nc3ccc(F)c(Cl)c3)c2cc1OCCCCCC(=O)NC(COCc1cn(CCCC(=O)N[C@H](C(=O)N2C[C@H](O)C[C@H]2C(=O)NCc2ccc(-c3scnc3C)cc2)C(C)(C)C)nn1)C(=O)NCCCCCC(=O)N1CCN(C(=O)c2cc(Cc3n[nH]c(=O)c4ccccc34)ccc2F)CC1` (some centres undefined), the outcome in test [3], in test [4], in test [5], in test [6], in test [7] and in test [8] was Active. In test [9], the outcome was Active. In addition, in test [1], the IC50 was determined as 19.9 µM. Also, the Kd in test [10] came to 5.47 µM; in test [11] it was 12.8 µM. Further, in test [12], the Activity was found to be 50%.
Turning to `COc1cc2ncnc(Nc3ccc(F)c(Cl)c3)c2cc1OCC(=O)NC(Cc1ccc(OCc2cn(CCOCCNc3cccc4c3C(=O)N(C3CCC(=O)NC3=O)C4=O)nn2)cc1)C(=O)N1CCN(C(=O)c2cc(Cc3n[nH]c(=O)c4ccccc34)ccc2F)CC1` (centres undefined), the result in [2], in [13], in test [16] and in [17] was Active. Further, the Activity result in test [14] and in test [15] was “Tde” in each case. The figures for the Kd in test [10] and in [11] were 2.74 µM and 7.89 µM, respectively.
As to `O=C1CCC(N2C(=O)c3cccc(NCCOCCn4cc(CCC(=O)N5CCN(C(=O)c6cc(Cc7n[nH]c(=O)c8ccccc78)ccc6F)CC5)nn4)c3C2=O)C(=O)N1` (centres undefined), the result in [2] and in test [13] was Active.
As to `COc1cc2ncnc(Nc3ccc(F)c(Cl)c3)c2cc1OCCCC(=O)NC(COCc1cn(CCOCCNc2cccc3c2C(=O)N(C2CCC(=O)NC2=O)C3=O)nn1)C(=O)N1CCN(C(=O)c2cc(Cc3n[nH]c(=O)c4ccccc34)ccc2F)CC1` (centres undefined), the result in [2] and in [13] was Active.
`COc1cc2ncnc(Nc3ccc(F)c(Cl)c3)c2cc1OCCCC(=O)NC(COCc1cn(CCOCCNc2cccc3c2C(=O)N(C2CCC(=O)NC2=O)C3=O)nn1)C(=O)NCCCC(=O)N1CCN(C(=O)c2cc(Cc3n[nH]c(=O)c4ccccc34)ccc2F)CC1` (centres undefined): the result in [2] and in test [13] was Active.
With `COc1cc2ncnc(Nc3ccc(F)c(Cl)c3)c2cc1OCCCCCC(=O)NC(COCc1cn(CCOCCOCCNc2cccc3c2C(=O)N(C2CCC(=O)NC2=O)C3=O)nn1)C(=O)NCCCCCC(=O)N1CCN(C(=O)c2cc(Cc3n[nH]c(=O)c4ccccc34)ccc2F)CC1` (centres undefined), the outcome in [2] and in [13] was Active.
